Experiments:
[1] = Toxic activity against VERO cells.; assay type: toxicity, cell-based; settings: Chlorocebus sabaeus
Outline: (§1)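 Cytotoxicity tested at concentrations up to 100 μM in PBM, CEM and Vero cells.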

[2] = Toxic activity against peripheral blood mononuclear cells.; assay type: toxicity; outline: as §1
CCRF-CEM = assay: The cytotoxicity against CEM cells; assay type: functional, cell-based; settings: Homo sapiens; outline: as §1
[3] = In vitro anti-HIV activity in peripheral blood mononuclear cells.; assay type: functional
Outline: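 Antiviral assay in primary lymphocytes (peripheral blood mononuclear cells) infected with HIV-1; activity reported as EC50.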

HepG2 = assay: In vitro effective concentration against hepatitis B virus was determined in 2.2.15 cells; assay type: functional, cell-based; settings: Homo sapiens

SMILES | IC50 [1] | IC50 [2] | IC50 (CCRF-CEM) | EC50 [3] | EC50 (HepG2)
Nc1ccn([C@@H]2C[Se][C@@H](CO)O2)c(=O)n1 | > 100 µM | > 100 µM | > 100 µM | 2.4 µM | 
Nc1nc(=O)n([C@@H]2C[Se][C@@H](CO)O2)cc1F | > 100 µM | > 100 µM | > 100 µM | > 10 µM | 
Nc1nc(=O)n([C@H]2C[Se][C@@H](CO)O2)cc1F | > 100 µM | > 100 µM | > 100 µM | 0.51 µM | 1.2 µM
Nc1ccn([C@H]2C[Se][C@@H](CO)O2)c(=O)n1 | > 100 µM | > 100 µM | > 100 µM | 0.88 µM | 1.2 µM
Nc1ccn([C@@H]2CSC(CO)O2)c(=O)n1 (single isomer, unassigned) [LAMIVUDINE] | > 100 µM | > 100 µM | > 100 µM | 0.07 µM | 0.008 µM

Source: ChEMBL document CHEMBL1130145, “Synthesis, anti-human immunodeficiency virus and anti-hepatitis B virus activities of novel oxaselenolane nucleosides” (J Med Chem, 1997)
